Test results: article PMC2121072 (The Journal of Cell Biology, 1996)

Columns and labels:
[1] = target: T1, GST-PDZ 1+2+3 fusion protein of hDlg (Homo sapiens, UniProt Q12959); experiment: Solution nitrocellulose filter ATP-binding assay, GST-PDZ1+2+3 of hDlg; conditions: Scatchard analysis, Fig. 4 inset
Summary of the method: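 Scatchard: 2.0 µg glutathione-eluted, dialysed GST-PDZ1+2+3 incubated in solution with increasing ATP concentrations plus [γ-32P]ATP, 3 h on ice in Hepes pH 7.6 buffer containing 1.0 mM MgCl2. Bound label captured on nitrocellulose filter, washed, scintillation-counted. Parallel GST control at each ATP concentration; cold ATP quantified by absorbance at 259 nm; each value is the average of duplicates.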

PDZ 3 domain of hDlg = experiment: Solution filter ATP-binding assay, PDZ3 of hDlg; design: species or system human; conditions: 100 nM cold ATP, pH 7.6, 3 h on ice, Fig. 3 B
Summary of the method: (§1)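 Solution assay: purified protein (GST fusions eluted from glutathione beads with 5.0 mM reduced glutathione, then dialysed into binding buffer) incubated with [γ-32P]ATP (100-500 nCi) plus 100 nM cold ATP. Buffer: 10 mM Hepes pH 7.6, 50 mM KCl, 75 mM NaCl, 1.0 mM MgCl2, 1.0 mM EGTA. Incubated 3 h on ice, filtered through nitrocellulose, washed, scintillation-counted. GST or BSA nonspecific controls; duplicate or triplicate.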

[2] = test system: GST-PDZ3 fusion protein of Dlg; experiment: In vitro ATP binding, Dlg GST-PDZ3; design: species or system Drosophila; conditions: data not shown
Summary of the method: as §1

fusion proteins = experiment: Competition of labeled ATP binding to fusion proteins; conditions: excess of cold, nonlabeled competitor nucleotide
[3] = target: T1, GST-PDZ 1+2+3 fusion protein of hDlg; experiment: Surface plasmon resonance; type: binding; conditions: 0.5 or 2.0 mM ATP-Mg2+ complex; orientation of the experiment not stated; data not shown
PDZ domains = experiment: Nucleotide binding with radiolabeled GTP; conditions: data not shown

T1 sequence (Q12959 201-584): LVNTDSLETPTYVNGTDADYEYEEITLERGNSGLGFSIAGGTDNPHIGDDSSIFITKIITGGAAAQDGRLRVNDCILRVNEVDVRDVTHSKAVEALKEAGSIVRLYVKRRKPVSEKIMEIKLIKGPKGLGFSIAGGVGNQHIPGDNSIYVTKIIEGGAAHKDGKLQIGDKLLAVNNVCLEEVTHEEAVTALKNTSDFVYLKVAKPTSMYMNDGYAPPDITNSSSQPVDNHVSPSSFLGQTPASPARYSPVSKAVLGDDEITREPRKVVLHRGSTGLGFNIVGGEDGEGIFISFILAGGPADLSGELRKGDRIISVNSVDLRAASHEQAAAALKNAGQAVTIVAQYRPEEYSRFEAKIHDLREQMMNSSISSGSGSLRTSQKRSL

Structure (SMILES) | ATP binding sites (Scatchard) [1] | ATP binding (PDZ 3 domain of hDlg) | ATP binding [2] | binding of labeled ATP in presence of competitor (fusion proteins) | effect of ATP on GST-PDZ 1+2+3 / Kv1.4 peptide binding affinity [3] | binding of radiolabeled GTP (PDZ domains)
Nc1ncnc2c1ncn2[C@@H]1O[C@H](COP(=O)(O)OP(=O)(O)OP(=O)(O)O)[C@@H](O)[C@H]1O [ATP] | single class of binding sites | inactive for ATP binding | binds ATP in vitro | failed | No effect on the binding affinity | –
Nc1nc2c(ncn2[C@@H]2O[C@H](COP(=O)(O)OP(=O)(O)OP(=O)(O)O)[C@@H](O)[C@H]2O)c(=O)[nH]1 [GTP] | – | – | – | succeeded | – | no binding
